The results in this text go back to ChEMBL document CHEMBL3745673, “Synthesis, antimycobacterial screening and ligand-based molecular docking studies on novel pyrrole derivatives bearing pyrazoline, isoxazole and phenyl thiourea moieties” (Eur J Med Chem, 2016).

As usually defined, the MIC is the least concentration at which growth counts as inhibited. Lower therefore signals a more susceptible organism. For orientation: inhibition means the drop in the measured response relative to a control, in per cent.

Converted amounts (≈) assume the structure as drawn. The source made the active and inactive calls. No cut-off for these calls is given here.

For one experiment, the system named is Staphylococcus aureus. In words: Antibacterial activity against Staphylococcus aureus after 18 hrs by broth microdilution method. It counts as functional. The essentials:
(§1)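 Broth microdilution; compounds dissolved in DMSO (10 mg in 1 mL), serially diluted in Mueller-Hinton medium to 0.2–100 µg/mL. MIC taken as lowest concentration giving no visible growth. DMSO solvent control at matching dilutions.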
Background: In broth dilution the organism is exposed to a series of concentrations in liquid medium.

The next experiment relates to Escherichia coli. Put plainly: Antibacterial activity against Escherichia coli after 18 hrs by broth microdilution method. It is filed as functional. The essentials: as §1
Experiment [1] concerns Mycobacterium tuberculosis. Put plainly: Inhibition of Mycobacterium tuberculosis His6-tagged InhA expressed in Escherichia coli BL21 using trans-2-dodecenoyl-coA as substrate at 50 uM.

Consider `COc1cccc(C2CC(c3ccc(-n4cccc4)cc3)=NN2C(C)=O)c1` (configuration not stated), for which the MIC with Staphylococcus aureus worked out at 25 µg/mL (≈ 69.6 µM); against Escherichia coli, 50 µg/mL (≈ 139 µM).

`Cc1ccc(C)n1-c1ccccc1NC(=S)Nc1ccccc1`: the results for the MIC with Staphylococcus aureus and against Escherichia coli were 0.8 µg/mL (≈ 2.49 µM) and 0.2 µg/mL (≈ 0.622 µM), respectively.

For the compound `Brc1ccccc1-c1cc(-c2ccc(-n3cccc3)cc2)on1`, the minimum inhibitory concentration (MIC) in the experiment with Staphylococcus aureus and in the experiment with Escherichia coli was 50 µg/mL (≈ 137 µM) throughout.

Consider `O=C(/C=C/c1ccc(Cl)cc1)c1ccc(-n2cccc2)cc1`, for which the minimum inhibitory concentration (MIC) in the experiment with Staphylococcus aureus and against Escherichia coli was 50 µg/mL (≈ 162 µM) throughout.

For the compound `COc1cccc(/C=C/C(=O)c2ccc(-n3cccc3)cc2)c1`, the MIC with Staphylococcus aureus was 25 µg/mL (≈ 82.4 µM); in the experiment on Escherichia coli, 12.5 µg/mL (≈ 41.2 µM).

For `COc1ccc(-c2cc(-c3ccc(-n4cccc4)cc3)on2)cc1OC`, the MIC in the experiment on Staphylococcus aureus and in the experiment on Escherichia coli was 25 µg/mL (≈ 72.2 µM) in each case.

In the case of `CC(=O)N1N=C(c2ccc(-n3cccc3)cc2)CC1c1cccc(Br)c1` (configuration not stated), the figures for the MIC in the experiment with Staphylococcus aureus and against Escherichia coli were 50 µg/mL (≈ 122 µM) and 25 µg/mL (≈ 61.2 µM), respectively.

As to `Cc1ccc(C)n1-c1ccccc1NC(=S)Nc1ccc(Cl)cc1`, in experiment [1], the inhibition result is “inactive”. The MIC in the experiment with Staphylococcus aureus and against Escherichia coli was 0.2 µg/mL (≈ 0.562 µM) throughout.

Take `CC(=O)N1N=C(c2ccc(-n3cccc3)cc2)CC1c1c(Cl)cccc1Cl` (configuration not stated): the values for the MIC in the experiment on Staphylococcus aureus and against Escherichia coli were 25 µg/mL (≈ 62.8 µM) and 50 µg/mL (≈ 126 µM), respectively.

As to `CC(=O)N1N=C(c2ccc(-n3cccc3)cc2)CC1c1ccccc1` (configuration not stated), the MIC against Staphylococcus aureus and against Escherichia coli was 50 µg/mL (≈ 152 µM) throughout.

For `c1coc(-c2cc(-c3ccc(-n4cccc4)cc3)on2)c1`, the MIC against Staphylococcus aureus was 50 µg/mL (≈ 181 µM); in the experiment with Escherichia coli, 25 µg/mL (≈ 90.5 µM).

Take `COc1ccc(C2CC(c3ccc(-n4cccc4)cc3)=NN2C(C)=O)c(OC)c1` (configuration not stated): the MIC came out at 25 µg/mL (≈ 64.2 µM) with Staphylococcus aureus and 12.5 µg/mL (≈ 32.1 µM) in the experiment on Escherichia coli.

With `Clc1ccc(-c2cc(-c3ccc(-n4cccc4)cc3)on2)cc1`, the MIC in the experiment with Staphylococcus aureus and in the experiment on Escherichia coli was 25 µg/mL (≈ 77.9 µM) throughout.

`CC(=O)N1N=C(c2ccc(-n3cccc3)cc2)CC1c1ccc(C)cc1` (configuration not stated): the MIC against Staphylococcus aureus amounted to 25 µg/mL (≈ 72.8 µM); against Escherichia coli it was 12.5 µg/mL (≈ 36.4 µM).

`CCn1cc(C(=O)O)c(=O)c2cc(F)c(N3CCNCC3)cc21` [NORFLOXACIN]: the MIC with Staphylococcus aureus came to 2.02 µg/mL (≈ 6.33 µM); in the experiment with Escherichia coli it was 4 µg/mL (≈ 12.5 µM).

Turning to `Cc1ccc(C)n1-c1ccccc1NC(=S)Nc1cccc(Br)c1`, the MIC in the experiment on Staphylococcus aureus and with Escherichia coli was 0.2 µg/mL (≈ 0.5 µM) throughout.

Take `O=C(/C=C/c1cccc(Br)c1)c1ccc(-n2cccc2)cc1`: the MIC with Staphylococcus aureus worked out at 50 µg/mL (≈ 142 µM); in the experiment with Escherichia coli it was 25 µg/mL (≈ 71 µM).

Take `Cc1ccc(C)n1-c1ccccc1NC(=S)Nc1ccc(F)cc1`: the MIC with Staphylococcus aureus and with Escherichia coli was 0.8 µg/mL (≈ 2.36 µM) each time.

Turning to `O=C(/C=C/c1ccc(F)cc1)c1ccc(-n2cccc2)cc1`, the MIC came out at 25 µg/mL (≈ 85.8 µM) against Staphylococcus aureus and 12.5 µg/mL (≈ 42.9 µM) with Escherichia coli.

Consider `O=C(/C=C/c1cccc(Oc2ccccc2)c1)c1ccc(-n2cccc2)cc1`, for which the MIC with Staphylococcus aureus and with Escherichia coli was 50 µg/mL (≈ 137 µM) in each case.

For `COc1ccc(/C=C/C(=O)c2ccc(-n3cccc3)cc2)cc1`, the minimal inhibitory concentration (MIC) in the experiment with Staphylococcus aureus came out at 25 µg/mL (≈ 82.4 µM); in the experiment on Escherichia coli, 12.5 µg/mL (≈ 41.2 µM).

For the compound `O=C(/C=C/c1ccccc1Br)c1ccc(-n2cccc2)cc1`, the MIC against Staphylococcus aureus worked out at 50 µg/mL (≈ 142 µM); with Escherichia coli it was 25 µg/mL (≈ 71 µM).

Take `O=C(/C=C/c1cccc(Cl)c1Cl)c1ccc(-n2cccc2)cc1`: the MIC was 25 µg/mL (≈ 73.1 µM) against Staphylococcus aureus and 50 µg/mL (≈ 146 µM) against Escherichia coli.

For `Clc1cccc(Cl)c1-c1cc(-c2ccc(-n3cccc3)cc2)on1`, the MIC with Staphylococcus aureus was 25 µg/mL (≈ 70.4 µM); with Escherichia coli it was 50 µg/mL (≈ 141 µM).

On to `Clc1ccc(-c2cc(-c3ccc(-n4cccc4)cc3)on2)c(Cl)c1`, for which the minimal inhibitory concentration (MIC) was 25 µg/mL (≈ 70.4 µM) with Staphylococcus aureus and 50 µg/mL (≈ 141 µM) against Escherichia coli.

Turning to `Cc1ccc(NC(=S)Nc2ccccc2-n2c(C)ccc2C)cc1`, the MIC with Staphylococcus aureus is 0.4 µg/mL (≈ 1.19 µM); against Escherichia coli, 6.25 µg/mL (≈ 18.6 µM).

Regarding `Cc1ccc(C)n1-c1ccccc1NC(=S)Nc1ccc([N+](=O)[O-])cc1`, the MIC stood at 0.2 µg/mL (≈ 0.546 µM) against Staphylococcus aureus and 0.4 µg/mL (≈ 1.09 µM) against Escherichia coli.

`CC(=O)N1N=C(c2ccc(-n3cccc3)cc2)CC1c1ccc(Cl)cc1Cl` (configuration not stated): the minimum inhibitory concentration (MIC) with Staphylococcus aureus is 50 µg/mL (≈ 126 µM); against Escherichia coli, 25 µg/mL (≈ 62.8 µM).

For the compound `O=C(/C=C/c1ccc(Cl)cc1Cl)c1ccc(-n2cccc2)cc1`, the MIC in the experiment with Staphylococcus aureus and in the experiment with Escherichia coli was 50 µg/mL (≈ 146 µM) in each case.

Regarding `CC(=O)N1N=C(c2ccc(-n3cccc3)cc2)CC1c1ccc(F)cc1` (configuration not stated), the MIC with Staphylococcus aureus and with Escherichia coli was 12.5 µg/mL (≈ 36 µM) in each case.

Regarding `CC(=O)N1N=C(c2ccc(-n3cccc3)cc2)CC1c1ccco1` (configuration not stated), the MIC against Staphylococcus aureus is 50 µg/mL (≈ 157 µM); against Escherichia coli it was 100 µg/mL (≈ 313 µM).

Turning to `Clc1ccccc1-c1cc(-c2ccc(-n3cccc3)cc2)on1`, the MIC in the experiment on Staphylococcus aureus and in the experiment with Escherichia coli was 50 µg/mL (≈ 156 µM) in each case.

`Cc1ccc(C)n1-c1ccccc1NC(=S)Nc1ccc(Cl)c(Cl)c1` returned an inhibition in experiment [1] of 13%. Moreover, the MIC with Staphylococcus aureus and in the experiment with Escherichia coli was 0.2 µg/mL (≈ 0.512 µM) in each case.

Take `O=C(/C=C/c1ccccc1)c1ccc(-n2cccc2)cc1`: the minimal inhibitory concentration (MIC) against Staphylococcus aureus and against Escherichia coli was 25 µg/mL (≈ 91.5 µM) throughout.

`Oc1cc(Cl)ccc1Oc1ccc(Cl)cc1Cl`: the inhibition in experiment [1] is > 99%.

With `CC(=O)N1N=C(c2ccc(-n3cccc3)cc2)CC1c1ccccc1Cl` (configuration not stated), the minimum inhibitory concentration (MIC) against Staphylococcus aureus was 50 µg/mL (≈ 137 µM); in the experiment on Escherichia coli it was 25 µg/mL (≈ 68.7 µM).

With `Cc1ccc(C)n1-c1ccccc1NC(=S)Nc1cccc(Cl)c1`, the MIC against Staphylococcus aureus amounted to 0.2 µg/mL (≈ 0.562 µM); against Escherichia coli it was 0.4 µg/mL (≈ 1.12 µM).

`COc1ccc(C2CC(c3ccc(-n4cccc4)cc3)=NN2C(C)=O)cc1OC` (configuration not stated): the minimal inhibitory concentration (MIC) was 25 µg/mL (≈ 64.2 µM) in the experiment with Staphylococcus aureus and 12.5 µg/mL (≈ 32.1 µM) in the experiment with Escherichia coli.

On to `O=C(/C=C/c1c(Cl)cccc1Cl)c1ccc(-n2cccc2)cc1`, for which the MIC with Staphylococcus aureus was determined as 25 µg/mL (≈ 73.1 µM); against Escherichia coli, 50 µg/mL (≈ 146 µM).

As to `CC(=O)N1N=C(c2ccc(-n3cccc3)cc2)CC1c1ccc(Cl)cc1` (configuration not stated), the minimal inhibitory concentration (MIC) is 25 µg/mL (≈ 68.7 µM) with Staphylococcus aureus and 50 µg/mL (≈ 137 µM) in the experiment with Escherichia coli.

Regarding `O=C(O)c1cn(C2CC2)c2cc(N3CCNCC3)c(F)cc2c1=O` [CIPROFLOXACIN], in the experiment on Staphylococcus aureus, the MIC came to 0.15 µg/mL (≈ 0.453 µM).

Consider `Brc1cccc(-c2cc(-c3ccc(-n4cccc4)cc3)on2)c1`, for which the MIC in the experiment on Staphylococcus aureus and against Escherichia coli was 25 µg/mL (≈ 68.5 µM) each time.

For `COc1ccc(/C=C/C(=O)c2ccc(-n3cccc3)cc2)cc1OC`, the MIC against Staphylococcus aureus and against Escherichia coli was 12.5 µg/mL (≈ 37.5 µM) each time.

On to `O=C(/C=C/c1ccco1)c1ccc(-n2cccc2)cc1`, for which the minimal inhibitory concentration (MIC) against Staphylococcus aureus and against Escherichia coli was 25 µg/mL (≈ 95 µM) each time.

In the case of `Fc1ccc(-c2cc(-c3ccc(-n4cccc4)cc3)on2)cc1`, the results for the MIC in the experiment with Staphylococcus aureus and with Escherichia coli were 25 µg/mL (≈ 82.1 µM) and 12.5 µg/mL (≈ 41.1 µM), respectively.

For `CC(=O)N1N=C(c2ccc(-n3cccc3)cc2)CC1c1cccc(Oc2ccccc2)c1` (configuration not stated), the MIC against Staphylococcus aureus is 100 µg/mL (≈ 237 µM); in the experiment on Escherichia coli, 50 µg/mL (≈ 119 µM).

In the case of `Cc1ccc(-c2cc(-c3ccc(-n4cccc4)cc3)on2)cc1`, the MIC in the experiment on Staphylococcus aureus was 25 µg/mL (≈ 83.2 µM); in the experiment on Escherichia coli, 12.5 µg/mL (≈ 41.6 µM).

Regarding `CC(C)c1ccc(/C=C/C(=O)c2ccc(-n3cccc3)cc2)cc1`, the MIC with Staphylococcus aureus and in the experiment with Escherichia coli was 12.5 µg/mL (≈ 39.6 µM) each time.

`O=C(/C=C/c1ccccc1O)c1ccc(-n2cccc2)cc1`: the minimum inhibitory concentration (MIC) with Staphylococcus aureus and against Escherichia coli was 50 µg/mL (≈ 173 µM) each time.

For `CC(=O)N1N=C(c2ccc(-n3cccc3)cc2)CC1c1ccccc1Br` (configuration not stated), the results for the MIC against Staphylococcus aureus and in the experiment on Escherichia coli were 100 µg/mL (≈ 245 µM) and 50 µg/mL (≈ 122 µM), respectively.

Regarding `O=C(/C=C/c1ccccc1Cl)c1ccc(-n2cccc2)cc1`, the values for the MIC against Staphylococcus aureus and in the experiment with Escherichia coli were 25 µg/mL (≈ 81.2 µM) and 50 µg/mL (≈ 162 µM), respectively.

In the case of `CC(=O)N1N=C(c2ccc(-n3cccc3)cc2)CC1c1cccc(Cl)c1Cl` (configuration not stated), the MIC with Staphylococcus aureus worked out at 25 µg/mL (≈ 62.8 µM); with Escherichia coli it was 50 µg/mL (≈ 126 µM).

In the case of `Cc1ccc(C)n1-c1ccccc1NC(=S)Nc1ccccc1Br`, the MIC came out at 1.6 µg/mL (≈ 4 µM) in the experiment on Staphylococcus aureus and 0.8 µg/mL (≈ 2 µM) in the experiment with Escherichia coli.

In the case of `c1ccc(-c2cc(-c3ccc(-n4cccc4)cc3)on2)cc1`, the values for the MIC with Staphylococcus aureus and against Escherichia coli were 50 µg/mL (≈ 175 µM) and 25 µg/mL (≈ 87.3 µM), respectively.

As to `Clc1cccc(-c2cc(-c3ccc(-n4cccc4)cc3)on2)c1Cl`, the minimal inhibitory concentration (MIC) amounted to 50 µg/mL (≈ 141 µM) in the experiment on Staphylococcus aureus and 25 µg/mL (≈ 70.4 µM) in the experiment with Escherichia coli.

As to `c1ccc(Oc2cccc(-c3cc(-c4ccc(-n5cccc5)cc4)on3)c2)cc1`, the MIC against Staphylococcus aureus and with Escherichia coli was 50 µg/mL (≈ 132 µM) each time.
